According to ChEMBL document CHEMBL1212884, “Aryl phosphoramidates of 5-phospho erythronohydroxamic acid, a new class of potent trypanocidal compounds” (J Med Chem, 2010):

System: Blood
Test: Half life in mouse blood
Assay type: ADME, tissue-based
Details: not given; call rule not given here
Procedure, shortened: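 Prodrugs incubated in mouse blood to gauge their stability toward esterases. Half-life reported in minutes.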

In the case of COC(=O)CNP(=O)(OC[C@H]1OC(C)(C)O[C@H]1C(=O)NO)Oc1ccccc1 (some centres not stated), the t1/2 is reported as < 0.25 h.
With COC(=O)[C@@H](C)NP(=O)(OC[C@H]1OC(C)(C)O[C@H]1C(=O)NO)Oc1ccccc1 (some centres not stated) the t1/2 was < 0.25 h.
In the case of CCOC(=O)[C@@H](C)NP(=O)(OC[C@H]1OC(C)(C)O[C@H]1C(=O)NO)Oc1ccccc1 (some centres not stated), the t1/2 is reported as < 0.25 h.
For COC(=O)[C@@H](C)NP(=O)(OC[C@H]1OC(C)(C)O[C@H]1C(=O)NO)Oc1ccc(C)cc1 (some centres not stated), the t1/2 was < 0.25 h.
With Cc1cccc(OP(=O)(N[C@@H](C(=O)OC(C)(C)C)C(C)C)OC[C@H]2OC(C)(C)O[C@H]2C(=O)NO)c1C (some centres not stated) the t1/2 was > 8 h.

Point of comparison: COC(=O)[C@H](NP(=O)(OC[C@H]1OC(C)(C)O[C@H]1C(=O)NO)Oc1ccccc1)C(C)C (some centres not stated), t1/2 0.75 h. Against it:
- CCOC(=O)[C@H](NP(=O)(OC[C@H]1OC(C)(C)O[C@H]1C(=O)NO)Oc1ccccc1)C(C)C (some centres not stated) — 2.7-fold higher, 2 h
- CC(C)[C@@H](NP(=O)(OC[C@H]1OC(C)(C)O[C@H]1C(=O)NO)Oc1ccccc1)C(=O)OC(C)(C)C (some centres not stated) — 2.7-fold higher, 2 h
- CCOC(=O)[C@H](NP(=O)(OC[C@H]1OC(C)(C)O[C@H]1C(=O)NO)Oc1ccc(C)cc1)C(C)C (some centres not stated) — the same, 0.75 h
- CCOC(=O)[C@H](NP(=O)(OC[C@H]1OC(C)(C)O[C@H]1C(=O)NO)Oc1cccc(C)c1C)C(C)C (some centres not stated) — within 1.5-fold, 1 h

System: not listed separately
Test: Chemical stability of the compound in phosphate buffer saline at pH 7.4 assessed as half life
Assay type: physicochemical
Details: buffer
Procedure, shortened: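 Compound incubated in phosphate buffer, pH 7.4, 37 °C, to follow chemical hydrolysis; half-life reported in hours.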

Point of comparison: CCOC(=O)[C@H](NP(=O)(OC[C@H]1OC(C)(C)O[C@H]1C(=O)NO)Oc1cccc(C)c1C)C(C)C (some centres not stated), t1/2 48 h. Against it:
- CCOC(=O)[C@@H](C)NP(=O)(OC[C@H]1OC(C)(C)O[C@H]1C(=O)NO)Oc1ccccc1 (some centres not stated) — 1.7-fold lower, 29 h
- COC(=O)[C@H](NP(=O)(OC[C@H]1OC(C)(C)O[C@H]1C(=O)NO)Oc1ccccc1)C(C)C (some centres not stated) — 2.3-fold lower, 21 h
- CCOC(=O)[C@H](NP(=O)(OC[C@H]1OC(C)(C)O[C@H]1C(=O)NO)Oc1ccccc1)C(C)C (some centres not stated) — within 1.5-fold, 61 h
- CC(C)[C@@H](NP(=O)(OC[C@H]1OC(C)(C)O[C@H]1C(=O)NO)Oc1ccccc1)C(=O)OC(C)(C)C (some centres not stated) — within 1.5-fold, 68 h
- COC(=O)[C@@H](C)NP(=O)(OC[C@H]1OC(C)(C)O[C@H]1C(=O)NO)Oc1ccc(C)cc1 (some centres not stated) — 1.6-fold lower, 30 h
- CCOC(=O)[C@@H](C)NP(=O)(OC[C@H]1OC(C)(C)O[C@H]1C(=O)NO)Oc1ccc(C)cc1 (some centres not stated) — within 1.5-fold, 34 h
- COC(=O)[C@H](NP(=O)(OC[C@H]1OC(C)(C)O[C@H]1C(=O)NO)Oc1ccc(C)cc1)C(C)C (some centres not stated) — within 1.5-fold, 45 h
- CCOC(=O)[C@H](NP(=O)(OC[C@H]1OC(C)(C)O[C@H]1C(=O)NO)Oc1ccc(C)cc1)C(C)C (some centres not stated) — 1.9-fold lower, 25 h

In the case of Cc1cccc(OP(=O)(N[C@@H](C(=O)OC(C)(C)C)C(C)C)OC[C@H]2OC(C)(C)O[C@H]2C(=O)NO)c1C (some centres not stated), the t1/2 is reported as > 24 h.

Same assay, conditions: phosphate buffer saline

Point of comparison: COC(=O)[C@@H](C)NP(=O)(OC[C@H]1OC(C)(C)O[C@H]1C(=O)NO)Oc1ccc([N+](=O)[O-])cc1 (some centres not stated), half-life 0.85 h. Against it:
- COC(=O)[C@@H](C)NP(=O)(OC[C@H]1OC(C)(C)O[C@H]1C(=O)NO)Oc1ccccc1 (some centres not stated) — 5.9-fold higher, 5 h
- COC(=O)[C@@H](C)NP(=O)(OC[C@H]1OC(C)(C)O[C@H]1C(=O)NO)Oc1cccc(C)c1C (some centres not stated) — 35-fold higher, 30 h

System: Trypanosoma brucei
Test: Antitrypanosomal activity against Trypanosoma brucei BS427 after 48 hrs by Alamar blue assay
Assay type: functional, organism-based
Details: not given
Procedure, shortened: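 Bloodstream-form T. b. brucei s427 wild type, grown in HMI-9 + 10% FCS at 37 °C, 5% CO2. Parasites seeded at 4 × 10^4 cells/mL onto 11-point 1:2 serial dilutions from a 200 μM stock in medium; drug-free well as control. After 48 h, Alamar Blue (0.49 mM in PBS) added, 24 h more; fluorescence ex 544/em 590 nm. EC50 fitted; duplicate, repeated three times.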

With CC1(C)O[C@H](COP2(=O)OCc3ccccc3O2)[C@H](C(=O)NO)O1 (some centres not stated) the EC50 was “Not Active”.

Same assay, conditions: Trypanosoma brucei, BS427, 48 h; read-out: EC50

Point of comparison: CCOC(=O)[C@H](NP(=O)(OC[C@H]1OC(C)(C)O[C@H]1C(=O)NO)Oc1ccc(C)cc1)C(C)C (some centres not stated), EC50 0.04 µM. Against it:
- COC(=O)[C@@H](C)NP(=O)(OC[C@H]1OC(C)(C)O[C@H]1C(=O)NO)Oc1ccc([N+](=O)[O-])cc1 (some centres not stated) — 1100-fold higher, 43.8 µM
- COC(=O)CNP(=O)(OC[C@H]1OC(C)(C)O[C@H]1C(=O)NO)Oc1ccccc1 (some centres not stated) — 280-fold higher, 11.4 µM
- CCOC(=O)[C@@H](C)NP(=O)(OC[C@H]1OC(C)(C)O[C@H]1C(=O)NO)Oc1ccccc1 (some centres not stated) — 20-fold higher, 0.78 µM
- COC(=O)[C@H](NP(=O)(OC[C@H]1OC(C)(C)O[C@H]1C(=O)NO)Oc1ccccc1)C(C)C (some centres not stated) — 9-fold higher, 0.36 µM
- CCOC(=O)[C@H](NP(=O)(OC[C@H]1OC(C)(C)O[C@H]1C(=O)NO)Oc1ccccc1)C(C)C (some centres not stated) — 6-fold higher, 0.24 µM
- CC(C)[C@@H](NP(=O)(OC[C@H]1OC(C)(C)O[C@H]1C(=O)NO)Oc1ccccc1)C(=O)OC(C)(C)C (some centres not stated) — 2.2-fold higher, 0.09 µM
- COC(=O)[C@@H](C)NP(=O)(OC[C@H]1OC(C)(C)O[C@H]1C(=O)NO)Oc1ccc(C)cc1 (some centres not stated) — 7.8-fold higher, 0.31 µM
- CCOC(=O)[C@@H](C)NP(=O)(OC[C@H]1OC(C)(C)O[C@H]1C(=O)NO)Oc1ccc(C)cc1 (some centres not stated) — 4.5-fold higher, 0.18 µM
- COC(=O)[C@H](NP(=O)(OC[C@H]1OC(C)(C)O[C@H]1C(=O)NO)Oc1ccc(C)cc1)C(C)C (some centres not stated) — 3.8-fold higher, 0.15 µM
- COC(=O)[C@@H](C)NP(=O)(OC[C@H]1OC(C)(C)O[C@H]1C(=O)NO)Oc1ccc(OC)cc1 (some centres not stated) — 95-fold higher, 3.79 µM
- CCOC(=O)[C@H](NP(=O)(OC[C@H]1OC(C)(C)O[C@H]1C(=O)NO)Oc1ccc(OC)cc1)C(C)C (some centres not stated) — 2.8-fold higher, 0.11 µM
- COC(=O)[C@@H](C)NP(=O)(OC[C@H]1OC(C)(C)O[C@H]1C(=O)NO)Oc1cccc(C)c1C (some centres not stated) — 6.8-fold higher, 0.27 µM
- CCOC(=O)[C@H](NP(=O)(OC[C@H]1OC(C)(C)O[C@H]1C(=O)NO)Oc1cccc(C)c1C)C(C)C (some centres not stated) — within 1.5-fold, 0.05 µM
- Cc1cccc(OP(=O)(N[C@@H](C(=O)OC(C)(C)C)C(C)C)OC[C@H]2OC(C)(C)O[C@H]2C(=O)NO)c1C (some centres not stated) — 5-fold lower, 0.008 µM
- CC1(C)O[C@H](COP(=O)(O)O)[C@H](C(=O)NO)O1 — higher, > 330 µM

System: not listed separately
Test: Chemical stability of the compound in phosphate buffer saline at pH 2 assessed as half life
Assay type: physicochemical
Details: not given

Point of comparison: CCOC(=O)[C@H](NP(=O)(OC[C@H]1OC(C)(C)O[C@H]1C(=O)NO)Oc1cccc(C)c1C)C(C)C (some centres not stated), t1/2 10 h. Against it:
- CC(C)[C@@H](NP(=O)(OC[C@H]1OC(C)(C)O[C@H]1C(=O)NO)Oc1ccccc1)C(=O)OC(C)(C)C (some centres not stated) — 2.8-fold higher, 28 h
- COC(=O)[C@H](NP(=O)(OC[C@H]1OC(C)(C)O[C@H]1C(=O)NO)Oc1ccc(C)cc1)C(C)C (some centres not stated) — 2.8-fold higher, 28 h
- CCOC(=O)[C@H](NP(=O)(OC[C@H]1OC(C)(C)O[C@H]1C(=O)NO)Oc1ccc(C)cc1)C(C)C (some centres not stated) — 1.5-fold higher, 15 h
- COC(=O)[C@@H](C)NP(=O)(OC[C@H]1OC(C)(C)O[C@H]1C(=O)NO)Oc1ccc(OC)cc1 (some centres not stated) — within 1.5-fold, 8.5 h

System: Liver microsomes
Test: Clearance in pooled human liver microsomes at 0.5 uM
Assay type: ADME, Microsome
Details: not given
Procedure, shortened: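 Pooled human liver microsomes (0.5 mg/mL in 50 mM potassium phosphate, pH 7.4) with compound at 0.5 μM; reaction started with excess NADPH. Samples at 0, 3, 6, 9, 15, 30 min, quenched in acetonitrile with internal standard, centrifuged, analysed by UPLC-MS/MS. Rate constant from exponential decay of compound/internal standard peak-area ratio; clearance given as mL/min/g.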

Point of comparison: CC(C)[C@@H](NP(=O)(OC[C@H]1OC(C)(C)O[C@H]1C(=O)NO)Oc1ccccc1)C(=O)OC(C)(C)C (some centres not stated), CL 5 mL/min/g. Against it:
- Cc1cccc(OP(=O)(N[C@@H](C(=O)OC(C)(C)C)C(C)C)OC[C@H]2OC(C)(C)O[C@H]2C(=O)NO)c1C (some centres not stated) — 2-fold higher, 10 mL/min/g
